{"source": "ChEMBL document CHEMBL3045605", "about": "“Synthesis and anticancer evaluation of novel 3,5-diaryl-thiazolo[4,5-d]pyrimidin-2-one derivatives” (2013)", "type_in_all_cases": "functional", "key": {"SK-MEL-2": {"test_system": "SK-MEL-2", "test": "Anticancer activity against Homo sapiens (human) SK-MEL-2 cells by SRB assay", "how_it_was_run": "(§1)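 Five-dose NCI 60-cell-line panel testing at tenfold dilutions from 10−4 to 10−8 M, with growth read by sulforhodamine B protein staining. For each cell line: GI50 is the molar concentration giving half growth inhibition; TGI is total growth inhibition (cytostatic); LC50 is the molar concentration killing 50% of the initial cells (cytotoxic).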"}, "COLO 205": {"test_system": "COLO 205", "test": "Anticancer activity against Homo sapiens (human) COLO205 cells assessed as cell growth at 10 uM by SRB assay", "settings": "read-out: Activity", "how_it_was_run": "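NCI 60-cell human tumour panel (nine cancer types) screened at one concentration, 10−5 M. Cell growth estimated by sulforhodamine B protein staining and reported as percent growth of treated cells relative to untreated controls.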"}, "PC-3": {"test_system": "PC-3", "test": "Anticancer activity against Homo sapiens (human) PC3 cells assessed as cell growth at 10 uM by SRB assay", "settings": "read-out: Activity", "how_it_was_run": "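Single-dose screen in the NCI 60-human-tumour-cell-line panel (nine cancer types) at 10−5 M. Cell growth was estimated by sulforhodamine B protein staining and reported as percent growth of treated cells relative to untreated controls.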"}, "SN12C": {"test_system": "SN12C", "test": "Anticancer activity against Homo sapiens (human) SN12C cells by SRB assay", "how_it_was_run": "as §1"}, "SNB-19": {"test_system": "SNB-19", "test": "Anticancer activity against Homo sapiens (human) SNB19 cells by SRB assay", "how_it_was_run": "as §1"}, "T47D": {"test_system": "T47D", "test": "Anticancer activity against Homo sapiens (human) T47D cells by SRB assay", "how_it_was_run": "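NCI five-dose follow-up on the 60-line human tumour panel at tenfold dilutions from 10−4 to 10−8 M, with growth read by sulforhodamine B protein assay against untreated controls. For each cell line, GI50 (half growth inhibition), TGI (total growth inhibition) and LC50 (50% death of initial cells) are calculated as molar concentrations.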"}}}
{"smiles": "O=c1sc2c(Cl)nc(-c3ccccc3)nc2n1-c1ccccc1", "values": [{"measurement": "GI50", "setting": "SK-MEL-2", "result": 9.12, "unit": "µM"}, {"measurement": "TGI", "setting": "SK-MEL-2; read-out: pTGI", "result": 43.7, "unit": "µM"}, {"measurement": "growth at 10 µM", "setting": "COLO 205", "result": 52, "unit": "%"}, {"measurement": "growth at 10 µM", "setting": "PC-3", "result": 11, "unit": "%"}, {"measurement": "GI50", "setting": "SN12C", "result": 7.41, "unit": "µM"}, {"measurement": "GI50", "setting": "SNB-19", "result": 41.7, "unit": "µM"}, {"measurement": "GI50", "setting": "T47D", "result": 17, "unit": "µM"}]}
